Columns and labels:
P388 [1] = assay: Optimal dose effective against P388 murine leukemia in mice; assay type: functional, Mus musculus
Outline: (§1)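 P388 ascites cells (10⁶) were implanted in CDF₁ female mice. Six mice per dose were dosed on day 1 only; 10 controls received saline, and mitomycin C reference groups had six mice per dose. %T/C = MST treated/control × 100. The optimal dose gave the maximum %T/C. MED is the dose giving %T/C 125. TR = optimal dose/MED.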

P388 [2] = assay: (Percentage) Maximum effect on life span of control group of mice for mytomycin C at its optimal dose; assay type: functional, Mus musculus
Outline: (§2)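 CDF₁ female mice were implanted with 10⁶ P388 ascites cells and dosed on day 1 only, six mice per dose. There were 10 saline-injected controls, plus a six-mouse mitomycin C group per dose in each experiment. % T/C = median survival treated/control × 100 at optimal dose; MED is the dose giving % T/C 125; TR = optimal dose/MED.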

P388 [3] = assay: (Percentage) Maximum effect on life span of mice against P388 murine leukemia when compared with control; assay type: functional, Mus musculus; outline: as §2
P388 [4] = assay: Minimum effective dose (MED) against P388 murine leukemia in mice; assay type: functional; conditions: Mus musculus, read-out: MED; outline: as §1
[5] = (§3) Therapeutic ratio of optimal dose to minimum effective dose(MED); assay type: ADME; conditions: mouse; outline: as §1
[6] = (§4) Average change in weight between treated and control groups at 12 mg/kg in mice infected with L1210 leukemia cells; assay type: functional, Mus musculus
Outline: (§5)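 L1210 ascites cells (10⁶) were implanted into BDF₁ female mice. Six mice per dose received a single injection on day 1 in distilled water containing Tween 80; the control group had 36 mice. Survivors were counted on days 5 and 30. %T/C = MST (days) treated/control × 100, with 125 as significant. Weight change is the average weight difference between treated and control groups.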

L1210 [7] = assay: (§6) Average change in weight between treated and control groups at 3 mg/kg in mice infected with L1210 leukemia cells; assay type: functional, Mus musculus
Outline: (§7)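 BDF₁ female mice received 10⁶ L1210 ascites cells, then a single injection on day 1 in distilled water containing Tween 80, six mice per dose. The control group had 36 mice. Median survival time is in days; % T/C = MST treated/MST control × 100, with 125 taken as significant. Weight change is the average weight difference between treated and control groups.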

L1210 [8] = assay: Median survival time against L1210 murine leukemia at 12 mg/kg in mice when compared with control; assay type: functional, Mus musculus; outline: as §7
L1210 [9] = assay: Median survival time against L1210 murine leukemia at 3 mg/kg in mice when compared with control; assay type: functional, Mus musculus; outline: as §7
L1210 [10] = assay: Median survival time against L1210 murine leukemia at 6 mg/kg in mice when compared with control; assay type: functional, Mus musculus; outline: as §7
L1210 [11] = assay: Average change in weight between treated and control groups at 6 mg/kg in mice infected with L1210 leukemia cells; assay type: functional, Mus musculus; outline: as §5
L1210 [12] = assay: Average change in weight between treated and control groups at 1.5 mg/kg in mice infected with L1210 leukemia cells; assay type: functional, Mus musculus; outline: as §5
L1210 [13] = assay: Median survival time against L1210 murine leukemia at 1.5 mg/kg in mice when compared with control; assay type: functional, Mus musculus; outline: as §7
L1210 [14] = assay: Average change in weight between treated and control groups at 24 mg/kg in mice infected with L1210 leukemia cells; assay type: functional, Mus musculus; outline: as §7
L1210 [15] = assay: Median survival time against L1210 murine leukemia at 24 mg/kg in mice when compared with control; assay type: functional, Mus musculus; outline: as §7
L1210 [16] = assay: as §4; assay type: functional, Mus musculus; outline: as §7
[17] = as §3; assay type: ADME; conditions: mouse, p388; outline: as §2
L1210 [18] = assay: as §6; assay type: functional, Mus musculus; outline: as §5; remark: listed apart in the source
L1210 [19] = assay: Median survival time against L1210 murine leukemia at 24 mg/kg in mice when compared with control; Toxic; assay type: functional, organism-based; parameters: dose 24 mg/kg; conditions: Mus musculus; outline: as §5

| Compound | Dose (P388 [1]) | T/C (P388 [2]) | T/C (P388 [3]) | minimal effective dose (P388 [4]) | selectivity ratio [5] | other results |
| --- | --- | --- | --- | --- | --- | --- |
| CNC(=O)OC1CCn2c3c(c(CCl)c21)C(=O)C(OC)=C(C)C3=O (centres undefined) | 12.8 mg/kg | 222% | 139% | 12.8 mg/kg | 1 | – |
| COC1=C(C)C(=O)c2c(c(COC(N)=O)c3n2CCC3OC(=O)c2cccnc2)C1=O (centres undefined) | 6.4 mg/kg | 211% | 128% | 6.4 mg/kg | 1 | – |
| CO[C@@]12[C@H](COC(N)=O)C3=C(C(=O)C(C)=C(N)C3=O)N1C[C@@H]1N[C@@H]12 [MITOMYCIN] | – | – | – | – | – | Average weight change [6]: -5.5 g; Average weight change (L1210 [7]): -2.4 g; T/C (L1210 [8]): 110%; T/C (L1210 [9]): 122%; T/C (L1210 [10]): 124%; Average weight change (L1210 [11]): -3.6 g; Average weight change (L1210 [12]): -1.2 g; T/C (L1210 [13]): 108% |
| COC1=C(C)C(=O)c2c(c(COC(N)=O)c3n2CCC3OC(=O)CCl)C1=O (centres undefined) | 6.4 mg/kg | 224% | 111% | – | – | – |
| COC1=C(C)C(=O)c2c(c(COC(N)=O)c3n2CCC3OC(=O)C(C)(C)C)C1=O (centres undefined) | 51.2 mg/kg | 183% | 117% | – | – | – |
| COC1=C(C)C(=O)c2c(c(COC(N)=O)c3n2CCC3OC(C)=O)C1=O (centres undefined) | 6.4 mg/kg | 229% | 165% | 0.8 mg/kg | 8 | – |
| COC1=C(C)C(=O)c2c(c(COC(N)=O)c3n2CCC3O)C1=O (centres undefined) | 6.4 mg/kg | 181% | 113% | – | – | – |
| CC1=C(N2CC2)C(=O)c2c(COC(N)=O)c3n(c2C1=O)CCC3OC(N)=O (centres undefined) | 51.2 mg/kg | 183% | 144% | 0.8 mg/kg | 64 | Average weight change (L1210 [14]): -3.2 g; Average weight change (L1210 [7]): -1.1 g; T/C (L1210 [8]): 134%; T/C (L1210 [15]): 138%; T/C (L1210 [9]): 112%; T/C (L1210 [10]): 114%; Average weight change (L1210 [11]): -1.6 g; Average weight change (L1210 [12]): -0.6 g; Average weight change (L1210 [16]): -2.4 g; T/C (L1210 [13]): 108% |
| COc1c(C)c(O)c2c(c1O)c(COC(N)=O)c1n2C[C@@H]2[C@H]1N2C (some centres undefined) | 12.8 mg/kg | 181% | 213% | 0.8 mg/kg | 16 | – |
| COC1=C(C)C(=O)c2c(c(COC(N)=O)c3n2CCC3)C1=O | 51.2 mg/kg | 183% | 128% | 51.2 mg/kg | – | selectivity ratio [17]: 1 |
| COC1=C(C)C(=O)c2c(c(COC(N)=O)c3n2CCC3OC(N)=O)C1=O (centres undefined) | 6.4 mg/kg | 238% | 163% | 0.4 mg/kg | 16 | Average weight change (L1210 [14]): -5.1 g; Average weight change (L1210 [18]): -3.2 g; T/C (L1210 [8]): 122%; T/C (L1210 [19]): Toxic; T/C (L1210 [9]): 118%; T/C (L1210 [10]): 116%; Average weight change (L1210 [11]): -1.7 g; Average weight change (L1210 [12]): -1.4 g; Average weight change (L1210 [16]): -3.4 g; T/C (L1210 [13]): 114% |
| CC(=O)OC1CCn2c3c(c(COC(N)=O)c21)C(=O)C(N1CC1)=C(C)C3=O (centres undefined) | 6.4 mg/kg | 224% | 122% | – | – | – |
| COC(=O)OC1CCn2c3c(c(COC(N)=O)c21)C(=O)C(OC)=C(C)C3=O (centres undefined) | 3.2 mg/kg | 244% | 150% | 1.6 mg/kg | 2 | – |
| CNC(=O)OC1CCn2c3c(c(COC(N)=O)c21)C(=O)C(OC)=C(C)C3=O (centres undefined) | 6.4 mg/kg | 228% | 167% | 1.6 mg/kg | – | – |
| COC1=C(C)C(=O)c2c(c(COC(N)=O)c3n2CC/C3=N\O)C1=O | 6.4 mg/kg | 181% | 150% | 1.6 mg/kg | 4 | – |

Source: ChEMBL document CHEMBL1121886, “Synthesis and antineoplastic activity of mitosene analogues of the mitomycins” (J Med Chem, 1981)
